# The sample as a whole holds a higher share of hits than the screen did.
# E-sel inducer – E-selectin induction on HUVECs; activation, % at 7.58 µM; HUVEC E-selectin immunofluorescence imaging; normalized: neutral wells 0, TNF-alpha wells 100; AID 686992; actives 0.37% (n = 260,000);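 active = mean E-selectin-positive cell signal at least 10% of the positive control, reached in at least 60% of replicates, without over 20% cell loss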
# Target sequence (P16581 whole entry, looked up): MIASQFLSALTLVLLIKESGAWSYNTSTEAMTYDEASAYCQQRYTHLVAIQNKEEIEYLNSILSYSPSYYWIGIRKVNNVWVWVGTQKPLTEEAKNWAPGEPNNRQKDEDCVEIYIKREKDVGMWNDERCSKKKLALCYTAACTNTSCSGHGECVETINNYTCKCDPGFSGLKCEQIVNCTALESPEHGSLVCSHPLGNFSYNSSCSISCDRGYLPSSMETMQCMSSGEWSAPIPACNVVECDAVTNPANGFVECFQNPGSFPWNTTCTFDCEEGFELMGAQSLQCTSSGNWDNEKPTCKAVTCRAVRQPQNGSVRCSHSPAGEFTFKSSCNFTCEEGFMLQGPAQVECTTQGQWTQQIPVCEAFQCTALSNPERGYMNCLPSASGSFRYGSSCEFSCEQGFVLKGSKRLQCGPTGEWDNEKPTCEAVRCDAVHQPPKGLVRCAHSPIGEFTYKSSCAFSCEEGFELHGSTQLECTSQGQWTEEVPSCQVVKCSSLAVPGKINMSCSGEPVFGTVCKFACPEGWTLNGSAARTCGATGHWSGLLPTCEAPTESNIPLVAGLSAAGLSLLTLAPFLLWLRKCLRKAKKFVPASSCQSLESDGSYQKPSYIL
#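 Material: HUVEC primary endothelial cells; Amount: 3,000 cells per well; Dosing: single concentration; Medium: EGM-2 growth medium on 0.1% gelatin-coated wells; Read-out basis: percent E-selectin-positive cells; Signal: immunofluorescence imaging; Control set: TNF-alpha, DMSO.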
# Numbers without * were called inactive.
SMILES,E-sel inducer
C[C@H]1CN([C@@H](C)CO)C(=O)c2cccc(NC(=O)c3ccc(-c4nccs4)cc3)c2O[C@@H]1CN(C)Cc1ccc(Cl)c(Cl)c1,304.0*
Cc1ccc(-n2ncc3c(=O)[nH]c(SC(C)C)nc32)cc1,128.4*
C[C@@H]1CN([C@H](C)CO)C(=O)Cc2cc(NC(=O)Nc3ccc4c(c3)OCO4)ccc2O[C@@H]1CN(C)Cc1ccc(Cl)c(Cl)c1,-13.0
COc1cc2nc(N3CCN(C(=O)c4ccco4)CC3)nc(N)c2cc1OC,-2.4
CC=Cc1ccc2n(c1=O)C[C@H]1[C@H](CO)[C@@H](C(=O)N(C)C)[C@@H]2N1CC1CCCCC1 (mixture of isomers),0.0
NS(=O)(=O)c1ccc(NC(=O)CCC(=O)N2CCOCC2)cc1,34.2*
O=C(COC(=O)COc1ccc(Cl)cc1Br)NCCC1=CCCCC1,29.5*
CCCNC(=O)N[C@H]1C=C[C@H](CC(=O)NC2CCCCC2)O[C@H]1CO,0.1
O=C(C1CCCC1)N1CC[C@@H]2[C@H](CO)Nc3ccc(C#Cc4ccc(F)cc4)cc3[C@@H]21,53.7*
COc1cc(C(=O)NCC(=O)NCC2COc3ccccc3O2)cc(OC)c1OC (configuration not stated),-0.1
CCCN(C)C[C@@H]1Oc2ncc(-c3ccccc3)cc2C(=O)N([C@H](C)CO)C[C@@H]1C,89.8*
Cc1ccc(S(=O)(=O)N(C)C[C@H]2Oc3ccc(NS(=O)(=O)c4ccc(Cl)cc4)cc3C(=O)N([C@@H](C)CO)C[C@H]2C)cc1,-8.5
CCN(C(=O)Cn1ccc(C(F)(F)F)n1)c1c(N)n(Cc2ccccc2)c(=O)[nH]c1=O,110.4*
C[C@@H]1CN([C@@H](C)CO)C(=O)Cc2cc(NC(=O)C3CC3)ccc2O[C@H]1CN(C)Cc1ccc2c(c1)OCO2,-5.5
Cc1[nH]c2c(ccc3cccnc32)c1C,-0.1
COCCNC(=O)c1cc2c(c(-c3cccc(-c4cccc(OC)c4)c3)n1)[C@H](CCO)N(S(=O)C(C)(C)C)C2 (some centres not stated),-1.5
C[C@@H]1CN([C@H](C)CO)C(=O)c2cc(N(C)C)ccc2O[C@@H](C)CCCCO[C@@H]1CN(C)C(=O)Nc1cccc2ccccc12,-0.2
C[C@@H]1CN([C@@H](C)CO)C(=O)c2cccc(NC(=O)c3ccc(-c4nccs4)cc3)c2O[C@@H]1CN(C)Cc1ccc(-c2ccccc2)cc1,0.2
CC(C)NC(=O)Nc1ccc2c(c1)CC(=O)N([C@H](C)CO)C[C@H](C)[C@H](CN(C)Cc1ccc(Cl)c(Cl)c1)O2,59.0*
C[C@H]1CN([C@@H](C)CO)C(=O)Cc2cc(NC(=O)Cc3ccccc3)ccc2O[C@H]1CN(C)C(=O)Nc1cccc2ccccc12,11.6
Cc1ccc(S(=O)(=O)Nc2cc(-c3ccc(Cl)cc3)nn2C)cc1,3.4
COc1ccc(S(=O)(=O)N(C)C[C@@H]2Oc3ccc(NC(=O)Nc4ccc5c(c4)OCO5)cc3CC(=O)N([C@@H](C)CO)C[C@@H]2C)cc1,-13.1
CC(C)NC(=O)N(C)C[C@H]1Oc2ccc(NC(=O)CCC(F)(F)F)cc2CC(=O)N([C@H](C)CO)C[C@@H]1C,42.7*
C[C@H](CO)N1C[C@H](C)[C@H](CN(C)Cc2cccc(C(F)(F)F)c2)OCc2ccccc2-c2ccccc2C1=O,-7.3
CC(C)NC(=O)N[C@@H]1CC[C@@H](CCNS(=O)(=O)c2ccc(Cl)cc2)O[C@@H]1CO,0.6
SMILES,E-sel inducer
COc1cc(C(=O)NCC(=O)NNC(=O)CN(C)S(=O)(=O)c2ccc(Cl)cc2)cc(OC)c1OC,-1.8
CC(C)NC(=O)Nc1ccc2c(c1)CC(=O)N([C@@H](C)CO)C[C@H](C)[C@@H](CN(C)Cc1ccc(Cl)c(Cl)c1)O2,-26.0
CC(C)NC(=O)N[C@@H]1C=C[C@H](CC(=O)N2CCCCC2)O[C@@H]1CO,-0.2
CCC(=O)N1[C@H](CO)[C@@H](c2ccccc2)[C@@H]1CN(CC)C(=O)c1cccc(F)c1,0.4
Cc1nc(NC(=O)CCN2C(=O)C3CC=CCC3C2=O)sc1C (configuration not stated),-0.1
CN1C(=O)c2cc(NC(=O)C3CC3)ccc2OC[C@H]2O[C@H](CC(=O)NC3CCC3)CC[C@H]21,0.0
CN1/C(=C/C=C(C#N)C#N)C(C)(C)c2ccccc21,6.8
COC(=O)c1sc2nc(SCc3cccc(Cl)c3)n(N)c(=O)c2c1C,0.5
O=C(Nc1cccnc1)c1cc(-c2ccccc2O)on1,-0.2
C[C@@H]1CN([C@H](C)CO)C(=O)Cc2cc(NC(=O)Nc3ccc4c(c3)OCO4)ccc2O[C@@H]1CN(C)Cc1ccc2c(c1)OCO2,0.4
O=C(C[C@H]1C[C@H]2c3cc(NC(=O)Cc4ccncc4)ccc3O[C@H]2[C@H](CO)O1)NCc1ccc(-c2ccccc2)cc1,-0.3
C[C@H]1CN([C@@H](C)CO)C(=O)c2cc(C3=CCCC3)cnc2O[C@@H]1CN(C)C(=O)Nc1ccccc1,0.1
O=C(c1cccnc1)N1C[C@@H]2[C@H](c3ccccc31)[C@@H](CO)N2C(=O)Nc1ccccc1F,-0.1
CCOC(=O)c1sc(NC(=O)CCC(=O)O)nc1C,3.4
CC1CC2(CCCC2)Nc2ccc(F)cc21 (configuration not stated),-0.1
COc1ccc(NC(=O)N(C)C[C@@H]2Oc3ccc(NC(=O)Cc4ccccc4)cc3CC(=O)N([C@H](C)CO)C[C@H]2C)cc1,336.5*
CCCNC(=O)N(C)C[C@H]1Oc2ncc(C3=CCCC3)cc2C(=O)N([C@@H](C)CO)C[C@H]1C,0.3
COc1ccc(NC(=O)Nc2ccc3c(c2)C(=O)N([C@@H](C)CO)C[C@H](C)[C@@H](CN(C)S(=O)(=O)c2cn(C)cn2)OCCCC[C@@H](C)O3)cc1,0.0
Cc1ccc(S(=O)(=O)Nc2cc(-c3ccccc3)nn2C)cc1Cl,53.1*
COc1ccccc1S(=O)(=O)N[C@H]1CC[C@@H](CC(=O)NCc2cc(F)cc(F)c2)O[C@@H]1CO,0.0
CO[C@H](C(=O)N(C)C[C@H]1OCc2ccccc2-c2c(n(C)c3ccccc23)C(=O)N([C@@H](C)CO)C[C@H]1C)c1ccccc1,-3.9
Cc1cccc(OC(C)C(=O)N/N=C\c2ccncc2)c1 (configuration not stated),372.3*
C[C@@H]1CN([C@@H](C)CO)C(=O)Cc2cc(NC(=O)CCC(F)(F)F)ccc2O[C@H]1CN(C)C(=O)Nc1ccc(F)cc1,8.4
CCN(CC)C(=O)Cn1nnc(-c2ccc(C)o2)n1,-1.0
C[C@@H]1CN([C@H](C)CO)C(=O)c2cccc(NC(=O)c3ccc(-c4nccs4)cc3)c2O[C@@H]1CN(C)Cc1ccc(Cl)c(Cl)c1,-1.9
SMILES,E-sel inducer
CCC(=O)OCCCCCCOc1ccc(C(=O)O)cc1,-0.8
C[C@@H]1CCCCO[C@@H](CN(C)C(=O)c2ccccc2)[C@H](C)CN([C@@H](C)CO)C(=O)c2cc(NC(=O)C3CCCCC3)ccc2O1,0.2
C[C@H](CO)N1C[C@H](C)[C@H](CN(C)C(=O)Nc2ccccc2)Oc2ccc(NC(=O)Nc3cccc4ccccc34)cc2C1=O,1.3
CC(=O)NC[C@H]1[C@H](c2ccccc2)[C@@H](CO)N1C(=O)Cc1ccncc1,-0.1
COCC(=O)N(C)C[C@@H]1Oc2ncc(C#Cc3ccccc3)cc2C(=O)N([C@H](C)CO)C[C@@H]1C,0.7
CCCNC(=O)N(C)C[C@H]1Oc2ncc(C3=CCCC3)cc2C(=O)N([C@H](C)CO)C[C@@H]1C,133.9*
COc1ccc(NC2CCCN(C(=O)c3csc(C(C)C)n3)C2)cc1 (configuration not stated),1.5
C[C@H](CO)N1C[C@H](C)[C@@H](CN(C)S(=O)(=O)c2ccc(F)cc2)OCCCC[C@H](C)Oc2ccc(NC(=O)Nc3ccccc3)cc2C1=O,0.1
O=C(C[C@H]1CC[C@H]2[C@@H](COC[C@@H](O)CN2S(=O)(=O)c2ccc(F)cc2)O1)N1CCc2ccccc2C1,0.0
O=C(C[C@@H]1CC[C@H](NC(=O)Nc2ccc(F)cc2)[C@H](CO)O1)NCCN1CCCC1,-0.1

# From PubChem
